In ChEMBL document CHEMBL5678806, “NMS-P937, an orally available, specific small-molecule polo-like kinase 1 inhibitor with antitumor activity in solid and hematologic malignancies” (Mol Cancer Ther, 2012):
Activity calls are given as the source filed them. The calls are words filed in the database; no cut-off is given here.

What was measured:
BT-549 = assay: Antiproliferative activity against human BT-549 cells assessed as inhibition of cell growth incubated for 72 hrs by cell-titer glo assay; format: functional, cell-based; conditions: BT-549, 72 h
In short: (§1)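 Cells seeded 10,000–30,000/cm² (adherent) or 100,000/mL (suspension) in medium with 10% fetal calf serum; after 24 h treated in duplicate with serial dilutions for 72 h. Viable cells read by CellTiter-Glo luminescence; IC50 from sigmoidal fit; at least two independent experiments.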

[1] = Toxicity in nu/nu mouse xenografted with human HCT-116 cells assessed as body weight loss at 45 mg/kg, iv administered for 3 days; format: organism-based; conditions: in vivo, 72 h, time 3 day
[2] = Inhibition of SULU1 (unknown origin) in presence of [gamma-33P]ATP; design: species or system Homo sapiens
RERF-LC-AI = assay: Antiproliferative activity against human RERF-LC-AI cells assessed as inhibition of cell growth incubated for 72 hrs by cell-titer glo assay; format: functional, cell-based
In short: (§2)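 Cells from ATCC or ECACC, kept in supplier-recommended medium with 1% penicillin-streptomycin at 37°C, 5% CO₂. Seeded at 10,000–30,000/cm² (adherent) or 100,000/mL (nonadherent) in medium with 10% fetal calf serum. Dosed after 24 h in duplicate with serial dilutions. Viable cells read by CellTiter-Glo 72 h later. IC50 from sigmoidal fit. At least two independent experiments.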

MDA-MB-436 = assay: Antiproliferative activity against human MDA-MB-436 cells assessed as inhibition of cell growth incubated for 72 hrs by cell-titer glo assay; format: functional, cell-based; conditions: MDA-MB-436, 72 h
In short: (§3)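 Cells seeded at 10,000–30,000/cm² (adherent) or 100,000/mL (nonadherent) in medium with 10% fetal calf serum; after 24 h, treated in duplicate with serial dilutions for 72 h. Viable cell number read by CellTiter-Glo luminescence; IC50 from sigmoidal fit; at least two independent experiments.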

[3] = Antiproliferative activity against human GM14788 cells assessed as inhibition of cell growth incubated for 72 hrs by cell-titer glo assay; format: functional, cell-based; conditions: GM14788, 72 h; in short: as §3
[4] = biological target: Serine/threonine-protein kinase Chk1 (Homo sapiens) (UniProt O14757); assay: Inhibition of N-terminal GST-tagged full length human CHK1 expressed in Sf21 cells assessed as residual activity at 0.1 uM relative to control
Sequence of Serine/threonine-protein kinase Chk1 (Homo sapiens) (O14757 whole entry): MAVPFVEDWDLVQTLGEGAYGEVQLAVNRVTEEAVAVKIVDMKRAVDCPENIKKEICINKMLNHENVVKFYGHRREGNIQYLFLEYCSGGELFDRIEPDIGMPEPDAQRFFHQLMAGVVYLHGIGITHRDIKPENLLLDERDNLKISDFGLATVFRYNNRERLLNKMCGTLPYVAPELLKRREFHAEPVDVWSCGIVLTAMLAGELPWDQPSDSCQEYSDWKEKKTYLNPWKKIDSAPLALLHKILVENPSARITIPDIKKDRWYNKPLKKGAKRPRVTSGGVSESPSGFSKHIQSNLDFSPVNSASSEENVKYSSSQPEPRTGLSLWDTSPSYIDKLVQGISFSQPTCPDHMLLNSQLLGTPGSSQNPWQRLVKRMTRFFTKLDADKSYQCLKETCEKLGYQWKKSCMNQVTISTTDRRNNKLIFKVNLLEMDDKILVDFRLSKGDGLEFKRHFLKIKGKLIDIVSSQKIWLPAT

NCI-H1299 = assay: Antiproliferative activity against human NCI-H1299 cells assessed as inhibition of cell growth incubated for 72 hrs by cell-titer glo assay; format: functional, cell-based; conditions: NCI-H1299, 72 h; in short: as §2
[5] = biological target: Proto-oncogene tyrosine-protein kinase ROS (Homo sapiens, UniProt P08922); assay: Inhibition of ROS (unknown origin) in presence of [gamma-33P]ATP
Sequence of Proto-oncogene tyrosine-protein kinase ROS (P08922 whole entry): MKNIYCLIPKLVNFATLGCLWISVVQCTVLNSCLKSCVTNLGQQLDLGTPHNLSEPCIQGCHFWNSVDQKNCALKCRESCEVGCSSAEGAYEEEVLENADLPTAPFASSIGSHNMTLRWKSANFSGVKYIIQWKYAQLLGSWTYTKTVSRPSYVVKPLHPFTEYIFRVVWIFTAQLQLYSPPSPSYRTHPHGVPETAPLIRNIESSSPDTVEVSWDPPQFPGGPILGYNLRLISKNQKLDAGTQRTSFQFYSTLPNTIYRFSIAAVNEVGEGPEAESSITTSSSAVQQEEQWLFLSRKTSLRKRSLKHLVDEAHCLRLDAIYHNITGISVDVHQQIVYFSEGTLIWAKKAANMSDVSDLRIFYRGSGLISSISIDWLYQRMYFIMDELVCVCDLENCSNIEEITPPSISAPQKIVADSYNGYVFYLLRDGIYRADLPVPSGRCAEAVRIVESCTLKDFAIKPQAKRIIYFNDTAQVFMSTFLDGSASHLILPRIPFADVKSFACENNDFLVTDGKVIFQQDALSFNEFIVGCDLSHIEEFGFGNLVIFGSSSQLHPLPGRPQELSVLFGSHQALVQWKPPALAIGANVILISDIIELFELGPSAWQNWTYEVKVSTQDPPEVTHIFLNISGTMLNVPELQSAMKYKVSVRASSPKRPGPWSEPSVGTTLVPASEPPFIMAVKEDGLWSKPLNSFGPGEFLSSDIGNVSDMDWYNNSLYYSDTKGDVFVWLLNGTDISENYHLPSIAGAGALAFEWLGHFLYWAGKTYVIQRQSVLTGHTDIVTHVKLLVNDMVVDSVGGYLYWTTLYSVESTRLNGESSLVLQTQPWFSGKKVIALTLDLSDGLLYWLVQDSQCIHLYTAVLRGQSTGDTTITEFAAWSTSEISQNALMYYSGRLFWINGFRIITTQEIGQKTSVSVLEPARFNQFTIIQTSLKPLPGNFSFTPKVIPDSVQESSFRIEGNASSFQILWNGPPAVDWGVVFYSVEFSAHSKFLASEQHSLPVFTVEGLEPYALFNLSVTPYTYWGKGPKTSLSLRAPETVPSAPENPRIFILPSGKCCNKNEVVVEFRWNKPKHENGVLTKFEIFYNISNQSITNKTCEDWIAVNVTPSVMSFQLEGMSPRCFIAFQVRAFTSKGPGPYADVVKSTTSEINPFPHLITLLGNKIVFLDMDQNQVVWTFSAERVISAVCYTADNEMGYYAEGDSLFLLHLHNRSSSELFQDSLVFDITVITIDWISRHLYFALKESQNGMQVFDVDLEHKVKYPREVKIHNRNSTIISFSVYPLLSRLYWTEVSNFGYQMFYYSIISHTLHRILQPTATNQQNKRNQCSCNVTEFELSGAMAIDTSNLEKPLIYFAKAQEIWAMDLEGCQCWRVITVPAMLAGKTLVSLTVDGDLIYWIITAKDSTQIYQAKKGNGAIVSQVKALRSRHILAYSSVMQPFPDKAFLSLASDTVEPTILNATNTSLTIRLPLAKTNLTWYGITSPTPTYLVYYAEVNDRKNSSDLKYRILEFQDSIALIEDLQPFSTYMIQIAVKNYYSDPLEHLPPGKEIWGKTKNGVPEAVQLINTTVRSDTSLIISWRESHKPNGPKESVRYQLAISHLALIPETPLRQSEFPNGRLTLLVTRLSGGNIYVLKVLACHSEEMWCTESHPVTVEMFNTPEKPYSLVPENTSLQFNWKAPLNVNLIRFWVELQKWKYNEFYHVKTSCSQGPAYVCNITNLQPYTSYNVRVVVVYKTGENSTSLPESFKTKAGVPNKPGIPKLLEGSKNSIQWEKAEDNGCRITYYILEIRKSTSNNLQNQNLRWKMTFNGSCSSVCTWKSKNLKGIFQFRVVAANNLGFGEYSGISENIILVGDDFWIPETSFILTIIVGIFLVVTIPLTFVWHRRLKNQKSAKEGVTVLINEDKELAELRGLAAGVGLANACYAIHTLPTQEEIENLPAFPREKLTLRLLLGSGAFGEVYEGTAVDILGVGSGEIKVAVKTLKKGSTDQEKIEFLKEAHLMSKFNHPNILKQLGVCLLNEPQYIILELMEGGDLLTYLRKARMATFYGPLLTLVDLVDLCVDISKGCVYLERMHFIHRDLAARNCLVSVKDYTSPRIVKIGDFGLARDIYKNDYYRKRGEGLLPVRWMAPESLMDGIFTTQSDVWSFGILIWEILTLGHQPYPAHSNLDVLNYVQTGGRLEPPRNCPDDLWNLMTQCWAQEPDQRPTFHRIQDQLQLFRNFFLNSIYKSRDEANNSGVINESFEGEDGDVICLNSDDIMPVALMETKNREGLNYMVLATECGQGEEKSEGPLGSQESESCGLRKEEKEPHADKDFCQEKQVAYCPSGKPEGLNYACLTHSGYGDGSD

[6] = Antiproliferative activity against human A2780cis cells assessed as inhibition of cell growth incubated for 72 hrs by cell-titer glo assay; format: functional, cell-based; in short: as §1
COLO 205 = assay: Antiproliferative activity against human COLO 205 cells assessed as inhibition of cell growth incubated for 72 hrs by cell-titer glo assay; format: functional, cell-based; conditions: COLO 205, 72 h; in short: as §1
[7] = biological target: Serine/threonine-protein kinase TBK1 (Homo sapiens) (UniProt Q9UHD2); assay: Inhibition of N-terminal His6-tagged recombinant full-length human TBK1 expressed in baculovirus infected Sf21 cells assessed as residual activity at 1 uM relative to control
[8] = biological target: PAS domain-containing serine/threonine-protein kinase (Homo sapiens) (UniProt Q96RG2); assay: Inhibition of human PASK assessed as residual activity at 0.1 uM relative to control
Sequence of PAS domain-containing serine/threonine-protein kinase (Homo sapiens) (Q96RG2 whole entry, the tested form may be a part): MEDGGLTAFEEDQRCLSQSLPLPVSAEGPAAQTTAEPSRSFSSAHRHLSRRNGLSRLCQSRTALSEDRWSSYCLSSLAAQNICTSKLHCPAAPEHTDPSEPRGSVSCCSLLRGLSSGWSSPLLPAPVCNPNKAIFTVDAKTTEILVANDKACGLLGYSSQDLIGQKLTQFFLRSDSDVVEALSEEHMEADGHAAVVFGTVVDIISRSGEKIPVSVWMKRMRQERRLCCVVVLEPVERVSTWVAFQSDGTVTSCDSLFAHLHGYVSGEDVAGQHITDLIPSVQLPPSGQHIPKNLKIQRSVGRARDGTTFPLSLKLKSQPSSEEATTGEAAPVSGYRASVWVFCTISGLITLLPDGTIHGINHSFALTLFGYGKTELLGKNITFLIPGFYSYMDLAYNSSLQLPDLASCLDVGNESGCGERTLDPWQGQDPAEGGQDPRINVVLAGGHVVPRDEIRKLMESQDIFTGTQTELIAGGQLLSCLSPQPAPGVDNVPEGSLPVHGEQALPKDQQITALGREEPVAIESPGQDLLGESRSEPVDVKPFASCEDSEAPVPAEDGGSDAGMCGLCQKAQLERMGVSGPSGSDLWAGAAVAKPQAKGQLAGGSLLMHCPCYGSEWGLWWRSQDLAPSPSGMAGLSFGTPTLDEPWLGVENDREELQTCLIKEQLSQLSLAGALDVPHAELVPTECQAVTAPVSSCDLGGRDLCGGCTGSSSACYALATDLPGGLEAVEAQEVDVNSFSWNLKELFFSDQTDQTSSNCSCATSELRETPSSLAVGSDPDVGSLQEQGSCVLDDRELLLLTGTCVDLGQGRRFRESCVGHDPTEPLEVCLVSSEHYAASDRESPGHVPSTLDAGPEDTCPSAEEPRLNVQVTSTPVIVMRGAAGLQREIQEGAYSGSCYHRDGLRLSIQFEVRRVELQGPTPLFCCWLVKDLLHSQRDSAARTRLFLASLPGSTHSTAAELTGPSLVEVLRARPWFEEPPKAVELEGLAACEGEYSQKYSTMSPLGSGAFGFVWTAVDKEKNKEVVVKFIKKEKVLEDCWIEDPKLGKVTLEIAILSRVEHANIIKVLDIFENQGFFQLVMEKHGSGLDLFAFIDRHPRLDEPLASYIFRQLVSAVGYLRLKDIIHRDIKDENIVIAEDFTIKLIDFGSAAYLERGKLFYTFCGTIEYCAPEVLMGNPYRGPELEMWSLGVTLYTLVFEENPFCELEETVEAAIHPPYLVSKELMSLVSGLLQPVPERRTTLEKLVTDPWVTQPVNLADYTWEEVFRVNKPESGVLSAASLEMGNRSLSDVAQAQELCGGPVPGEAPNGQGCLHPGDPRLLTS

OVCAR-8 = assay: Antiproliferative activity against human OVCAR-8 cells assessed as inhibition of cell growth incubated for 72 hrs by cell-titer glo assay; format: functional, cell-based; conditions: OVCAR-8, 72 h; in short: as §2
A2780 = assay: Induction of cell cycle arrest in human A2780 cells assessed as accumulation of cells in G2/M phase by measuring upregulated PLK1 expression incubated for 24 hrs by Western blotting analysis; format: functional, cell-based; conditions: dose 0.02-0.2 µmol/L
In short: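 A2780 ovarian carcinoma cells treated 24 h with a range of concentrations, with DMSO and nocodazole controls. 20 µg protein extract separated by SDS-PAGE and immunoblotted with chemiluminescent detection. Probed for total and phospho-Thr210 PLK1, phospho-Ser10 histone H3, phospho-Thr199 NPM and phospho-Tyr15 CDK1. Total NPM, tubulin and total CDK1 served as loading controls.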

HOP-62 = assay: Antiproliferative activity against human HOP-62 cells assessed as inhibition of cell growth incubated for 72 hrs by cell-titer glo assay; format: functional, cell-based; conditions: HOP-62, 72 h; in short: as §3
HL-60 = assay: Antiproliferative activity against human HL-60 cells assessed as inhibition of cell growth incubated for 72 hrs by cell-titer glo assay; format: functional, cell-based; conditions: HL-60, 72 h; in short: as §3
U-87 MG = assay: Antiproliferative activity against human U-87 MG cells assessed as inhibition of cell growth incubated for 72 hrs by cell-titer glo assay; format: functional, cell-based, U-87MG ATCC
[9] = biological target: Vascular endothelial growth factor receptor 2 (Homo sapiens, UniProt P35968); assay: Inhibition of VEGFR2 (unknown origin) in presence of [gamma-33P]ATP
NCI-H358 = assay: Antiproliferative activity against human NCI-H358 cells assessed as inhibition of cell growth incubated for 72 hrs by cell-titer glo assay; format: functional, cell-based; conditions: NCI-H358, 72 h; in short: as §2
[10] = biological target: Testis-specific serine/threonine-protein kinase 1 (Homo sapiens) (UniProt Q9BXA7); assay: Inhibition of 6His-tagged recombinant human full length TSSK1 expressed in baculovirus infected Sf21 cells assessed as residual activity at 1 uM relative to control
U2OS = assay: Effect on cell morphology in human U2OS cells expressing GFP/alpha-tubulin fusion protein assessed as misaligned chromosomes […] at 1 uM incubated for 24 hrs by laser scanning confocal microscopy analysis; format: functional, cell-based
[11] = biological target: SRSF protein kinase 3 (Homo sapiens) (UniProt Q9UPE1); assay: Inhibition of N-terminal 6His-tagged recombinant human full-length MSSK1 expressed in baculovirus infected Sf21 cells assessed as residual activity at 0.1 uM relative to control
1A9 = assay: Antiproliferative activity against human 1A9 cells assessed as inhibition of cell growth incubated for 72 hrs by cell-titer glo assay; format: functional, cell-based; conditions: 1A9, 72 h; in short: as §1
CAL-12T = assay: Antiproliferative activity against human CAL-12T cells assessed as inhibition of cell growth incubated for 72 hrs by cell-titer glo assay; format: functional, cell-based; in short: as §1
[12] = biological target: Fibroblast growth factor receptor 1 (Homo sapiens, UniProt P11362); assay: Inhibition of FGFR1 (unknown origin) in presence of [gamma-33P]ATP
Sequence of Fibroblast growth factor receptor 1 (P11362 whole entry): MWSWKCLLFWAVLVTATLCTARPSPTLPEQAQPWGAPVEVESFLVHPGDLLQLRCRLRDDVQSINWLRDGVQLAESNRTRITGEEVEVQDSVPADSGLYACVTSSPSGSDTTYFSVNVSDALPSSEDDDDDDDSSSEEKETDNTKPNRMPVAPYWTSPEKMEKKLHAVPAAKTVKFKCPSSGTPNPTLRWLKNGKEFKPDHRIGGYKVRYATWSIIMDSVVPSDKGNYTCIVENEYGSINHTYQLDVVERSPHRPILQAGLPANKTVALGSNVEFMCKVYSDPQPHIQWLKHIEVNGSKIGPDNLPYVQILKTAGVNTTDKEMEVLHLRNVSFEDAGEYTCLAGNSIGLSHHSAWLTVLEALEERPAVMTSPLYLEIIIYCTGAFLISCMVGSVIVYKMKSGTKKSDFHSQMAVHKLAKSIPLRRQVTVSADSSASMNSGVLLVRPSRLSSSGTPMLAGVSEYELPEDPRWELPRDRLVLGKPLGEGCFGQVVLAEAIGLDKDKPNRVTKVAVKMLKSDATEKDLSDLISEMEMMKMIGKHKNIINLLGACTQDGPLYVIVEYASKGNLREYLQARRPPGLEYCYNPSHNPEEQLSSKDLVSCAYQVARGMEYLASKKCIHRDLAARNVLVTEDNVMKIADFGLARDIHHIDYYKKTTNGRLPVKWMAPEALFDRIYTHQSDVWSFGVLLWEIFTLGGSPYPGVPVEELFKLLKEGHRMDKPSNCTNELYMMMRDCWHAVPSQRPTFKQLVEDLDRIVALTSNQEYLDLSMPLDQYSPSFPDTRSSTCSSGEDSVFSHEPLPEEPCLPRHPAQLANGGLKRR

SF-539 = assay: Antiproliferative activity against human SF-539 cells assessed as inhibition of cell growth incubated for 72 hrs by cell-titer glo assay; format: functional, cell-based; conditions: SF-539, 72 h; in short: as §2
AU565 = assay: Antiproliferative activity against human AU565 cells assessed as inhibition of cell growth incubated for 72 hrs by cell-titer glo assay; format: functional, cell-based; conditions: AU565, 72 h; in short: as §1
[13] = biological target: Tyrosine-protein kinase Lyn (Homo sapiens, UniProt P07948); assay: Inhibition of N-terminal his6-tagged recombinant full-length human Lyn expressed in Sf21 cells assessed as residual activity at 1 uM relative to control
UACC-62 = assay: Antiproliferative activity against human UACC-62 cells assessed as inhibition of cell growth incubated for 72 hrs by cell-titer glo assay; format: functional, cell-based; conditions: UACC-62, 72 h

Compound: CN1CCN(c2ccc(OC(F)(F)F)c(Nc3ncc4c(n3)-c3c(c(C(N)=O)nn3CCO)CC4)c2)CC1 [ONVANSERTIB]
- IC50 (BT-549): 49 nM
- Activity [1]: Toxic
- IC50 [2]: > 10000 nM
- IC50 (RERF-LC-AI): 90 nM
- IC50 (MDA-MB-436): 93 nM
- IC50 [3]: 82 nM
- Activity [4]: 113%
- IC50 (NCI-H1299): 347 nM
- IC50 [5]: > 10000 nM
- IC50 [6]: 48 nM
- IC50 (COLO 205): 32 nM
- Activity [7]: 96%
- Activity [8]: 127%
- IC50 (OVCAR-8): 59 nM
- Activity (A2780): Dose-Dependent Effect
- IC50 (HOP-62): 209 nM
- IC50 (HL-60): 73 nM
- IC50 (U-87 MG): 991 nM
- IC50 [9]: > 10000 nM
- IC50 (NCI-H358): 175 nM
- Activity [10]: 20%
- Activity (U2OS): Active
- Activity [11]: 87%
- IC50 (1A9): 62 nM
- IC50 (CAL-12T): 191 nM
- IC50 [12]: > 10000 nM
- IC50 (SF-539): 47 nM
- IC50 (AU565): 11 nM
- Activity [13]: 198%
- IC50 (UACC-62): 103 nM
